Laboratory results as given in ChEMBL document CHEMBL4406859, “Antitumor and antiviral activities of 4-substituted 1,2,3-triazolyl-2,3-dibenzyl-L-ascorbic acid derivatives” (Eur J Med Chem, 2019).
Active and inactive are the calls of the source. The calls are words filed in the database; no cut-off is given here.

Tests used:
[1] = tested on: Influenza A virus; test: Antiviral activity against Influenza A virus (A/Ned/378/05(H1N1)) infected in dog MDCK cells assessed as reduction in virus-induced cytopathogenicity incubated for 7 days by MTS assay; assay type: functional, organism-based
[2] = tested on: Influenza B virus; test: Antiviral activity against Influenza B virus (B/Ned/537/05) infected in dog MDCK cells assessed as reduction in virus-induced cytopathogenicity incubated for 7 days by microscopic analysis; assay type: functional, organism-based; conditions: for EC50: 168 h
[3] = Cytotoxicity against dog MDCK cells assessed as minimum cytotoxic concentration by observing alteration in cell morphology incubated for 3 days by microscopic analysis; assay type: cell-based, Canis lupus familiaris
[4] = tested on: Influenza A virus H3N2; test: Antiviral activity against Influenza A virus (A/HK/7/87(H3N2)) infected in dog MDCK cells assessed as reduction in virus-induced cytopathogenicity incubated for 7 days by microscopic analysis; assay type: functional, organism-based; conditions: A/Hong Kong/7/1987(H3N2); for EC50: 168 h
[5] = tested on: Influenza A virus; test: Antiviral activity against Influenza A virus (A/Ned/378/05(H1N1)) infected in dog MDCK cells assessed as reduction in virus-induced cytopathogenicity incubated for 7 days by microscopic analysis; assay type: functional, organism-based; conditions: for EC50: Influenza A virus, A/Ned/378/05(H1N1), MDCK, 168 h
[6] = tested on: MDCK; test: Cytotoxicity against dog MDCK cells assessed as reduction in cell viability incubated for 3 days by coulter counter method; assay type: cell-based, Canis lupus familiaris; conditions: mdck, 72 h
[7] = tested on: Influenza B virus; test: Antiviral activity against Influenza B virus (B/Ned/537/05) infected in dog MDCK cells assessed as reduction in virus-induced cytopathogenicity incubated for 7 days by MTS assay; assay type: functional, organism-based; conditions: for EC50: 168 h
[8] = tested on: Influenza A virus H3N2; test: Antiviral activity against Influenza A virus (A/HK/7/87(H3N2)) infected in dog MDCK cells assessed as reduction in virus-induced cytopathogenicity incubated for 7 days by MTS assay; assay type: functional, organism-based; conditions: A/Hong Kong/7/1987(H3N2); for EC50: 168 h
[9] = tested on: Cytomegalovirus; test: Antiviral activity against Cytomegalovirus Davis infected in human HELF cells assessed as reduction in virus-induced cytopathogenicity incubated for 7 days by Giemsa staining based microscopic analysis; assay type: functional, organism-based; conditions: Human betaherpesvirus 5, Davis, 168 h
In short: (§1)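 Confluent HEL fibroblasts infected with CMV (Davis or AD-169) at 100 PFU/well for 2 h. Residual virus removed, then medium with graded compound concentrations added (duplicate). Incubated 7 days at 37 °C. Cytopathogenicity scored microscopically after ethanol fixation and Giemsa staining. EC50 read from plots of % cytopathogenicity versus concentration.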

[10] = tested on: Human coronavirus 229E; test: Antiviral activity against Human coronavirus 229E infected in human HELF cells assessed as reduction in virus-induced cytopathogenicity incubated for 7 days by microscopic analysis; assay type: functional, organism-based
[11] = tested on: MCF7; test: Antiproliferative activity against human MCF7 cells assessed as reduction in cell viability incubated for 72 hrs by MTT assay; assay type: functional, cell-based; conditions: MCF7, 72 h
In short: (§2)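 Cells (ATCC) grown in DMEM with 10 FBS, penicillin/streptomycin, 2 mM glutamine, 37 °C, 5 CO2. 5000 cells/well seeded; after 24 h, freshly prepared dilutions at five concentrations (0.01–100 μM) added for 72 h. MTT read-out; absorbance converted to percentage growth by NIH formulas. Two experiments in quadruplicate; IC50 by linear regression.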

[12] = tested on: HCT-116; test: Antiproliferative activity against human HCT116cells assessed as reduction in cell viability incubated for 72 hrs by MTT assay; assay type: functional, cell-based; conditions: HCT-116, 72 h; in short: as §2
[13] = tested on: Cytomegalovirus; test: Antiviral activity against Cytomegalovirus AD169 infected in human HELF cells assessed as reduction in virus-induced cytopathogenicity incubated for 7 days by Giemsa staining based microscopic analysis; assay type: functional, organism-based; conditions: Human betaherpesvirus 5, AD169, HELF, 168 h; in short: as §1
[14] = tested on: A549; test: Antiproliferative activity against human A549 cells assessed as reduction in cell viability incubated for 72 hrs by MTT assay; assay type: functional, cell-based; conditions: A549, 72 h; in short: as §2
[15] = tested on: HeLa; test: Antiproliferative activity against human HeLa cells assessed as reduction in cell viability incubated for 72 hrs by MTT assay; assay type: functional, cell-based; in short: as §2
[16] = tested on: Human alphaherpesvirus 1; test: Antiviral activity against Herpes simplex virus 1 KOS infected in human HELF cells assessed as reduction in virus-induced cytopathogenicity incubated for 7 days by microscopic analysis; assay type: functional, organism-based; conditions: strain KOS
[17] = tested on: Reovirus sp.; test: Antiviral activity against Reovirus infected in vero cells assessed as reduction in virus-induced cytopathogenicity incubated for 7 days by microscopic analysis; assay type: functional, organism-based
[18] = Cytotoxicity against human HELF cells assessed as reduction in cell viability incubated for 3 days by coulter counter method; assay type: cell-based; conditions: 72 h
In short: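 HEL cells seeded at 5 x 10^3/well and allowed to proliferate 24 h, then exposed to graded compound concentrations for 3 days at 37 °C. Cell number counted with a Coulter counter.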

[19] = tested on: HFF; test: Cytotoxicity against human HFF cells assessed as reduction in cell viability incubated for 72 hrs by MTT assay; assay type: cell-based; in short: as §2
[20] = Cytotoxicity against human HELF cells assessed as minimum cytotoxic concentration by observing alteration in cell morphology incubated for 3 days by microscopic analysis; assay type: cell-based; conditions: HELF cells
In short: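 Read-out is the minimum cytotoxic concentration (MCC): the lowest compound concentration giving a microscopically detectable change in cell morphology. Measured on confluent human embryonic lung (HEL) fibroblast cultures exposed to a range of compound concentrations.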

[21] = tested on: Sindbis virus; test: Antiviral activity against Sindbis virus infected in vero cells assessed as reduction in virus-induced cytopathogenicity incubated for 7 days by microscopic analysis; assay type: functional, organism-based
[22] = tested on: HepG2; test: Antiproliferative activity against human HepG2 cells assessed as reduction in cell viability incubated for 72 hrs by MTT assay; assay type: functional, cell-based; conditions: HepG2, 72 h; in short: as §2
[23] = tested on: SW-620; test: Antiproliferative activity against human SW620 cells assessed as reduction in cell viability incubated for 72 hrs by MTT assay; assay type: functional, cell-based; conditions: SW-620, 72 h; in short: as §2
[24] = tested on: Human alphaherpesvirus 3; test: Antiviral activity against thymidine kinase positive Varicella zoster virus infected in human HELF cells assessed as reduction in virus-induced cytopathogenicity incubated for 7 days by Giemsa staining based microscopic analysis; assay type: functional, organism-based; conditions: Human alphaherpesvirus 3, HELF, 168 h
[25] = tested on: Human alphaherpesvirus 1; test: Antiviral activity against Herpes simplex virus 1 TK-KOS-ACV infected in human HELF cells assessed as reduction in virus-induced cytopathogenicity incubated for 7 days by microscopic analysis; assay type: functional, organism-based
[26] = tested on: Coxsackievirus B4; test: Antiviral activity against Human coxsackievirus B4 infected in vero cells assessed as reduction in virus-induced cytopathogenicity incubated for 7 days by microscopic analysis; assay type: functional, organism-based
[27] = tested on: CFPAC-1; test: Antiproliferative activity against human CFPAC-1 cells assessed as reduction in cell viability incubated for 72 hrs by MTT assay; assay type: functional, cell-based; in short: as §2
[28] = tested on: Human alphaherpesvirus 2; test: Antiviral activity against Herpes simplex virus 2 G infected in human HELF cells assessed as reduction in virus-induced cytopathogenicity incubated for 7 days by microscopic analysis; assay type: functional, organism-based
[29] = tested on: Human adenovirus 2; test: Antiviral activity against Human adenovirus 2 infected in human HELF cells assessed as reduction in virus-induced cytopathogenicity incubated for 7 days by microscopic analysis; assay type: functional, organism-based
[30] = tested on: Human alphaherpesvirus 3; test: Antiviral activity against thymidine kinase deficient Varicella zoster virus infected in human HELF cells assessed as reduction in virus-induced cytopathogenicity incubated for 7 days by Giemsa staining based microscopic analysis; assay type: functional, organism-based; conditions: Human alphaherpesvirus 3, HELF, 168 h
[31] = Homo sapiens, CFPAC-1, 72 h, read-out: IC50

Structure (SMILES) | Activity [1] | EC50 [9] | Activity [10] | IC50 [11] | IC50 [12] | Activity [2] | EC50 [13] | IC50 [14] | IC50 [15] | Activity [16] | Activity [17] | Activity [4] | CC50 [18] | IC50 [19] | MCC at 72 h [20] | Activity [21] | Activity [5] | IC50 [22] | IC50 [23] | EC50 [24] | also measured
NC12CC3CC(CC(C3)C1)C2 [AMANTADINE] |  |  |  |  |  |  |  |  |  |  |  |  |  |  |  |  |  |  |  |  | EC50 [1]: 22.6 µM; EC50 [2]: > 100 µM; MCC at 72 h [3]: > 100 µM; EC50 [4]: 0.2 µM; EC50 [5]: 20 µM; CC50 [6]: > 100 µM; EC50 [7]: > 100 µM; EC50 [8]: 0.03 µM
O=C1O/C(=C\Cn2cc(-c3cc(F)cc(F)c3)nn2)C(OCc2ccccc2)=C1OCc1ccccc1 | inactive | 8.94 µM | inactive | > 100 µM | > 100 µM | inactive | 9.36 µM | > 100 µM | 17.7 µM | inactive | inactive | inactive | > 100 µM | > 100 µM | 100 µM | inactive | inactive | > 100 µM | > 100 µM | 14.6 µM | Activity [25]: inactive; Activity [26]: inactive; IC50 ([27]; cfpac-1): Not Active; Activity [7]: inactive; Activity [28]: inactive; Activity [8]: inactive; Activity [29]: inactive; EC50 [30]: > 100 µM
CC(=O)N[C@H]1[C@H]([C@H](O)[C@H](O)CO)OC(C(=O)O)=C[C@@H]1N=C(N)N [ZANAMIVIR] |  |  |  |  |  |  |  |  |  |  |  |  |  |  |  |  |  |  |  |  | EC50 [2]: 0.4 µM; MCC at 72 h [3]: > 100 µM; EC50 [4]: 0.4 µM; CC50 [6]: ≥ 100 µM; EC50 [7]: 0.4 µM; EC50 [8]: 0.01 µM
O=C1O/C(=C\Cn2cc(-c3ccc(Br)cc3)nn2)C(OCc2ccccc2)=C1OCc1ccccc1 | inactive | 8.94 µM | inactive | > 100 µM | > 100 µM | inactive | > 100 µM | > 100 µM | 24.3 µM | inactive | inactive | inactive | > 100 µM | > 100 µM | > 100 µM | inactive | inactive | > 100 µM | > 100 µM | 44.7 µM | Activity [25]: inactive; Activity [26]: inactive; IC50 [27, 31]: > 100 µM; Activity [7]: inactive; Activity [28]: inactive; Activity [8]: inactive; Activity [29]: inactive; EC50 [30]: > 100 µM
CC(N)C12CC3CC(CC(C3)C1)C2 (centres undefined) [RIMANTADINE] |  |  |  |  |  |  |  |  |  |  |  |  |  |  |  |  |  |  |  |  | EC50 ([1]; Influenza A virus, A/Ned/378/05(H1N1), MDCK, 168 h): > 200 µM; EC50 [2]: > 200 µM; MCC at 72 h [3]: > 200 µM; EC50 [4]: 0.01 µM; EC50 [5]: > 200 µM; CC50 [6]: > 200 µM; EC50 [7]: > 200 µM; EC50 [8]: 0.01 µM
O=C1O/C(=C\Cn2cc(-c3cccc(O)c3)nn2)C(OCc2ccccc2)=C1OCc1ccccc1 | inactive | 8.94 µM | inactive | 27.8 µM | 63.6 µM | inactive | 9.36 µM | 23.3 µM | 74.8 µM | inactive | inactive | inactive | 11.1 µM | 42.6 µM | 100 µM | inactive | inactive | 61.7 µM | 69.8 µM | 11.6 µM | Activity [25]: inactive; Activity [26]: inactive; IC50 [27, 31]: 33.7 µM; Activity [7]: inactive; Activity [28]: inactive; Activity [8]: inactive; Activity [29]: inactive; EC50 [30]: 14.7 µM
CC(C)(C)c1cn(C/C=C2\OC(=O)C(OCc3ccccc3)=C2OCc2ccccc2)nn1 | inactive | 5.2 µM | inactive | 4.93 µM | 47.3 µM | inactive | 8.94 µM | 5.25 µM | > 100 µM | inactive | inactive | inactive | 55.5 µM | 49.9 µM | 100 µM | inactive | inactive | 62.2 µM | 20.7 µM | 11.7 µM | Activity [25]: inactive; Activity [26]: inactive; IC50 [27, 31]: > 100 µM; Activity [7]: inactive; Activity [28]: inactive; Activity [8]: inactive; Activity [29]: inactive; EC50 [30]: 10 µM
